# Assay results published in ChEMBL document CHEMBL4354828, “Discovery of Taniborbactam (VNRX-5133): A Broad-Spectrum Serine- and Metallo-β-lactamase Inhibitor for Carbapenem-Resistant Bacterial Infections” (J Med Chem, 2020).
# pIC50: −log10 of the molar value.
# Tests used:
# [1] = Inhibition of bacterial KPC-2 using imipenem as substrate preincubated for 15 mins followed by susbtrate addition and measured after 10 mins by spectrophotometric method; set-up: species or system Bacteria
# [2] = Inhibition of bacterial OXA-48 using nitrocefin as substrate preincubated for 15 mins followed by susbtrate addition and measured after 10 mins by spectrophotometric method; set-up: species or system Bacteria
# [3] = Inhibition of bacterial VIM-2 using nitrocefin as substrate preincubated for 15 mins followed by susbtrate addition and measured after 10 mins by spectrophotometric method; set-up: species or system Bacteria
# Summary of the method: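 Purified β-lactamase inhibition. IC50 values are the average of duplicates unless otherwise indicated.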
# [4] = Inhibition of bacterial SHV-5 using cefotaxime as substrate preincubated for 15 mins followed by susbtrate addition and measured after 10 mins by spectrophotometric method; set-up: species or system Bacteria
# [5] = Inhibition of bacterial CTX-M-15 using cefotaxime as substrate preincubated for 15 mins followed by susbtrate addition and measured after 10 mins by spectrophotometric method; set-up: species or system Bacteria
# [6] = Inhibition of bacterial CMY-2 using nitrocefin as substrate preincubated for 15 mins followed by susbtrate addition and measured after 10 mins by spectrophotometric method; set-up: species or system Bacteria
# [7] = Inhibition of bacterial NDM-1 using cefepime as substrate preincubated for 15 mins followed by susbtrate addition and measured after 10 mins by spectrophotometric method; set-up: species or system Bacteria
# [8] = Inhibition of bacterial IMP-1 using nitrocefin as substrate preincubated for 15 mins followed by susbtrate addition and measured after 10 mins by spectrophotometric method; set-up: species or system Bacteria
# Escherichia coli [9] = assay: Inhibition of NDM-1/CMY-6/OXA-1 in Escherichia coli CDC-0055 assessed as piperacillin antibacterial activity at 16 ug/ml after 16 to 20 hrs by CLSI-based microbroth dilution method
# Summary of the method: (§1)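 MDR β-lactamase-producing Gram-negative clinical isolates. […] MIC was reported as the inhibitor concentration that restores the partner's antibacterial activity.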
# Pseudomonas aeruginosa [10] = assay: Inhibition of KPC-2/PDC-42 in Pseudomonas aeruginosa CDC-0356 assessed as piperacillin antibacterial activity at 16 ug/ml after 16 to 20 hrs by CLSI-based microbroth dilution method (Rvb > […] ug/ml)
# Escherichia coli [11] = assay: Inhibition of NDM in Escherichia coli CDC-0452 assessed as piperacillin antibacterial activity at 16 ug/ml after 16 to 20 hrs by CLSI-based microbroth dilution method (Rvb > […] ug/ml)
# Escherichia coli [12] = assay: Inhibition of NDM-1/CMY-6/OXA-1 in Escherichia coli CDC-0055 assessed as cefepime antibacterial activity at 8 ug/ml after 16 to 20 hrs by CLSI-based microbroth dilution method; summary of the method: as §1
# Pseudomonas aeruginosa [13] = assay: Inhibition of KPC-2/PDC-42 in Pseudomonas aeruginosa CDC-0356 assessed as cefepime antibacterial activity at 8 ug/ml after 16 to 20 hrs by CLSI-based microbroth dilution method (Rvb > […] ug/ml)
# [14] = tested on: Klebsiella pneumoniae ATCC BAA-1705; assay: Inhibition of KPC-2 in Klebsiella pneumoniae ATCC BAA 1705 assessed as meropenem antibacterial activity at 4 ug/ml after 16 to 20 hrs by CLSI-based microbroth dilution method (reference value: […] ug/ml)
# Escherichia coli [15] = assay: Inhibition of NDM-1/CMY-6/OXA-1 in Escherichia coli CDC-0055 assessed as meropenem antibacterial activity at 4 ug/ml after 16 to 20 hrs by CLSI-based microbroth dilution method (reference value: […] ug/ml)
# Pseudomonas aeruginosa [16] = assay: Inhibition of KPC-2/PDC-42 in Pseudomonas aeruginosa CDC-0356 assessed as meropenem antibacterial activity at 4 ug/ml after 16 to 20 hrs by CLSI-based microbroth dilution method (reference value: […] ug/ml)
# Escherichia coli [17] = assay: Inhibition of NDM in Escherichia coli CDC-0452 assessed as meropenem antibacterial activity at 4 ug/ml after 16 to 20 hrs by CLSI-based microbroth dilution method (reference value: […] ug/ml)
# Escherichia coli [18] = assay: Inhibition of TEM/CTX-M/SHV/Cephalosporinase in Escherichia coli EC1552 assessed as cefepime antibacterial activity at 4 ug/ml after 16 to 20 hrs by CLSI-based microbroth dilution method (reference value: […] ug/ml)
# Enterobacter cloacae [19] = assay: Inhibition of TEM/CTX-M/SHV/Cephalosporinase in Enterobacter cloacae CH23 assessed as cefepime antibacterial activity at 4 ug/ml after 16 to 20 hrs by CLSI-based microbroth dilution method (Rvb > […] ug/ml)
# Klebsiella pneumoniae [20] = assay: Inhibition of TEM/CTX-M/SHV in Klebsiella pneumoniae 9032 assessed as cefepime antibacterial activity at 4 ug/ml after 16 to 20 hrs by CLSI-based microbroth dilution method (reference value: […] ug/ml)
# Escherichia coli [21] = assay: Inhibition of VIM-1/VIM-2/VIM-4/NDM-1 in Escherichia coli assessed as cefepime antibacterial activity at 4 ug/ml after 16 to 20 hrs by CLSI-based microbroth dilution method
# Summary of the method: (§2)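 Panel of 14 clinical isolates expressing class B VIM- or NDM-type MBLs: E. coli (4), E. cloacae (2), K. pneumoniae (4), P. aeruginosa (1), A. baumannii (3).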
# Enterobacter cloacae [22] = assay: Inhibition of VIM-1/VIM-2/VIM-4/NDM-1 in Enterobacter cloacae assessed as cefepime antibacterial activity at 4 ug/ml after 16 to 20 hrs by CLSI-based microbroth dilution method; summary of the method: as §2
# Klebsiella pneumoniae [23] = assay: Inhibition of VIM-1/VIM-2/VIM-4/NDM-1 in Klebsiella pneumoniae assessed as cefepime antibacterial activity at 4 ug/ml after 16 to 20 hrs by CLSI-based microbroth dilution method
# Pseudomonas aeruginosa [24] = assay: Inhibition of VIM-1/VIM-2/VIM-4/NDM-1 in Pseudomonas aeruginosa assessed as cefepime antibacterial activity at 4 ug/ml after 16 to 20 hrs by CLSI-based microbroth dilution method; summary of the method: as §2
# Acinetobacter baumannii = assay: Inhibition of VIM-1/VIM-2/VIM-4/NDM-1 in Acinetobacter baumannii assessed as cefepime antibacterial activity at 4 ug/ml after 16 to 20 hrs by CLSI-based microbroth dilution method; summary of the method: as §2
# Pseudomonas aeruginosa [25] = assay: Inhibition of VIM in Pseudomonas aeruginosa CDC-0457 assessed as cefepime antibacterial activity at 8 ug/ml after 16 to 20 hrs by CLSI-based microbroth dilution method
# Pseudomonas aeruginosa [26] = assay: Inhibition of VIM in Pseudomonas aeruginosa CDC-0457 assessed as meropenem antibacterial activity at 4 ug/ml after 16 to 20 hrs by CLSI-based microbroth dilution method
# [27] = AUC (infinity) in mouse at 10 mg/kg, iv after 1 to 6 hrs by LC-MS/MS analysis; assay type: ADME, organism-based; set-up: dose 10 mg/kg, time infinity, route intravenous; details: in vivo
structure (smiles),measurement,setting,value
C[C@]1(Cn2ccnn2)[C@H](C(=O)O)N2C(=O)C[C@H]2S1(=O)=O [TAZOBACTAM],pIC50,[1],5.77
same,pIC50,[2],6.26
same,pIC50,[3],< 4.00
same,pIC50,[4],7.82
same,pIC50,[5],9.00
same,pIC50,[6],6.39
same,pIC50,[7],< 4.00
same,pIC50,[8],< 4.00
same,MIC,Escherichia coli [9],> 16 µg/mL
same,MIC,Pseudomonas aeruginosa [10],> 16 µg/mL
same,MIC,Escherichia coli [11],> 16 µg/mL
same,MIC,Escherichia coli [12],> 16 µg/mL
same,MIC,Pseudomonas aeruginosa [13],> 16 µg/mL
same,MIC,[14],8 µg/mL
same,MIC,Escherichia coli [15],> 16 µg/mL
same,MIC,Pseudomonas aeruginosa [16],> 16 µg/mL
same,MIC,Escherichia coli [17],> 16 µg/mL
same,MIC,Escherichia coli [18],4 µg/mL
same,MIC,Enterobacter cloacae [19],> 16 µg/mL
same,MIC,Klebsiella pneumoniae [20],4 µg/mL
same,MIC50,Escherichia coli [21],> 32 µg/mL
same,MIC90,Escherichia coli [21],> 32 µg/mL
same,MIC50,Enterobacter cloacae [22],> 32 µg/mL
same,MIC90,Enterobacter cloacae [22],> 32 µg/mL
same,MIC50,Klebsiella pneumoniae [23],> 32 µg/mL
same,MIC90,Klebsiella pneumoniae [23],> 32 µg/mL
same,MIC50,Pseudomonas aeruginosa [24],> 32 µg/mL
same,MIC90,Pseudomonas aeruginosa [24],> 32 µg/mL
same,MIC50,Acinetobacter baumannii,> 32 µg/mL
same,MIC90,Acinetobacter baumannii,> 32 µg/mL
same,MIC,Pseudomonas aeruginosa [25],> 16 µg/mL
same,MIC,Pseudomonas aeruginosa [26],> 16 µg/mL
CO/N=C(\C(=O)N[C@@H]1C(=O)N2C(C(=O)[O-])=C(C[N+]3(C)CCCC3)CS[C@H]12)c1csc(N)n1,AUC(0-inf),[27],15800 ng·h/mL
